Screening data (PubChem BioAssay)
Lung fibro prol = antiproliferative effect on LL 47 fibroblasts – human, LL 47 cells, CellTiter-Glo luminescence, primary screen; actives 1.1% (n = 85,000); viability, % at 10 µM; LL 47 human lung fibroblast viability, ATP luminescence; hits give low values;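 active = viability at or below 50% in the single dose screen; inactive = viability above 50%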;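 note: compound exposure lasted 72 h before the ATP readout; 100% = median luminescence of untreated cell-only wells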
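Times – overnight cell rest, 72 h compound treatment at 37 °C · Test system – human lung fibroblast line LL 47, low passage · Amount – 1,150 cells in each well · Controls – cell-only wells, no compound · Doses – 0.1% DMSO in all compound wells · Measured by – CellTiter-Glo luminescence · Buffer or medium – IMEM plus 15% FBS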
HUVEC prolif 384 = inhibitors of HUVEC proliferation, primary screen, cell-based, 384-well | CellTiter-Glo luminescence, 72 h; hits give low values | viability, % at 10 µM (by protocol) | actives 1.1% (n = 86,000) | AID 648, 2007;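 active = viability at or below 30%; inactive = viability above 30%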;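 note: 100% = median luminescence of DMSO-only cell control wells on each plate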
PTEN del growth = growth suppression of PTEN-null HCT116, primary screen, cell-based, CellTiter-Glo | viability, % at 10 µM | HCT116 PTEN-null viability, 60 h; hits give low values | actives 1.2% (n = 140,000);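 active = viability at or below a set limit, 4 SD under the median of all tested compounds, cut at about 3.7% in these data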;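 note: PTEN knockout HCT116 line with beta catenin targeted HCT116 as companion control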
PTK2B oligo ant = antagonists of Pyk2 self-association, primary screen, Q293 cells, FERM NanoBiT luminescence, HTS; actives 0.83% (n = 99,000); z-score (the deposit names both 25 µM and 10 µM); AID 1347419, 2020; hits give low values; Protein-tyrosine kinase 2-beta (Homo sapiens), Q14289;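 active = Z-score of -3 or lower, scaled per plate to the spread of control and sample wells; inactive = z-score above -3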;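 note: negative z-score means lost luminescence so less FERM oligomerization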
H69AR growth 86K = proliferation blockers of H69AR lung cancer cells, primary screen, cell-based, human, 86K library; viability, % at 10 µM; actives 6% (n = 85,000); H69AR lung tumor viability, ATP luminescence, 72 h; hits give low values;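 active = viability at or below 40%; inactive = viability above 40%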;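 note: multidrug resistant small cell line overexpressing MRP-1 efflux transporter; 100% = mean luminescence of untreated control wells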
HCT116 bCat-KO = primary screen for growth suppressors in beta-catenin knockout HCT116 cells (colon tumor, human); HCT116 beta-catenin knockout viability, CellTiter-Glo, 60 h; hits give low values; viability, % at 10 µM; actives 1.5% (n = 140,000);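 active = viability at or under a set limit, the compound median less 4 SD, cut at about 6% in these data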;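 note: 0% = Hyamine 1622 control at 20 µM and 100% = untreated cell control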
* marks the source's active call; other numbers are inactive results; . = no result shown. The full list was thinned out, with hits kept by preference.

SMILES	Lung fibro prol	HUVEC prolif 384	PTEN del growth	PTK2B oligo ant	H69AR growth 86K	HCT116 bCat-KO
COc1ccc(/C(=C/c2ccc(OC(F)F)c(OC)c2)C(=O)O)cc1OC	.	.	92	.	.	99
CCOC(=O)c1ccc(N2C(=O)C=CC2=O)cc1	4.3*	12*	110	0.06	1.9*	97
O=C(NCC(c1cccs1)N1CCOCC1)c1ccc(Br)o1 (stereo unspecified)	64	85	19	0.53	23*	15
COc1ccc(C)cc1NC(=O)C(=O)NNC(=O)c1ccco1	.	.	92	0.33	.	85
Cc1ccc(/C=C/C(=O)c2ccccc2)cc1	49*	79	0.4*	0.44	85	0.9*
CCc1ccc(OCC(=O)Nc2cccc3c2CCCC3)cc1	.	.	98	.	.	89
CCc1ccc2[nH]c3nc(SCc4nnc(-c5ccc(C)cc5)o4)nnc3c2c1	44*	36	46	-0.68	9.4*	55
CC1(C)CC(=O)C(C=Nc2ccc(Cl)cn2)=C(O)C1	91	96	91	1.7	103	82
Cc1ccc(OCc2nnc(SCC(=O)c3ccccc3)n2Cc2ccco2)cc1	.	.	73	-0.56	.	66
COc1ccc(C(=O)Nc2ccccc2C(=O)O)cc1Cl	.	.	97	.	.	94
CN1CCN(CCCN2c3ccccc3Sc3ccc(Cl)cc32)CC1	94	95	13	.	71	10
Cc1nnc(Sc2nc3ccccc3o2)c2ccccc12	94	80	16	-0.18	6.8*	18
Cc1cc(C)cc(N=Cc2ccc([N+](=O)[O-])s2)c1	.	.	1.8*	.	.	1.9*
Oc1oc(-c2ccccc2)nc1C=Nc1cccc2ccccc12	94	67	91	0.09	20*	92
Clc1ccc(CSCCc2ccncc2)cc1	109	91	92	-0.63	103	95
Cc1ccccc1CS(=O)(=O)c1nnc([C@H](Cc2ccccc2)NC(=O)OC(C)(C)C)o1	5.5*	62	2.8*	-0.44	1.2*	3.5*
COc1ccc2c(c1)c(=O)oc1cc(OCC(=O)N3CCc4ccccc4C3)ccc12	97	56	84	1.8	29*	90
COc1ccc(OCc2nc(N)nc(Nc3ccccc3OC)n2)cc1	77	95	86	-0.3	2.2*	76
COc1cc(C2C3CN(C)CC=C3C(C#N)=C(N)C2(C#N)C#N)ccc1OC(C)C (stereo unspecified)	84	87	95	-0.78	35*	88
Cc1ccc(NC(=O)CN2C(=O)NC(Cc3c[nH]c4ccccc34)C2=O)cc1S(=O)(=O)N1CCCCC1 (stereo unspecified)	.	.	66	.	.	59
COc1ccc(N=C2C(=Nc3ccc(OC)cc3)N(c3ccc(OC)cc3)C(=S)N2c2ccccc2)cc1	.	.	98	-0.42	.	94
COc1cc2c(cc1NC(=S)Nc1cccc3ccccc13)oc1ccccc12	.	.	70	-0.97	.	74
Cc1ccc(-n2c(Cl)c(Cl)nc(Cl)c2=O)cc1	.	.	2.5*	.	.	4.9*
COc1ccc(C(=O)NC2CC(C)(C)Cc3occc32)cc1 (stereo unspecified)	.	.	86	-0.35	.	95
Cc1ccc(S(=O)(=O)Oc2ccccc2/C=N/NC(=O)c2c(Cl)cnn2C)cc1	98	86	85	-1.1	33*	88
SMILES	Lung fibro prol	HUVEC prolif 384	PTEN del growth	PTK2B oligo ant	H69AR growth 86K	HCT116 bCat-KO
COc1cc(C(=O)ON=C2C(C)=CC(=O)C=C2C)cc(OC)c1OC	.	.	85	-0.09	.	77
CCOC(=O)c1ccc(Nc2ccc(-c3ccc(OC)c(OC)c3)nn2)cc1	98	56	73	0.4	32*	76
CN(C)CCCn1c(NC(=O)C2CCCCC2)nc2ccccc21	89	84	83	-0.91	63	82
C=C(C)C1Cc2nc(N)nc(C)c2C1 (stereo unspecified)	98	93	96	0.34	89	92
COc1cccc(OC)c1/C(O)=C(\C#N)c1nc2ccccc2[nH]1	91	88	89	-0.52	27*	84
Oc1c(C(Nc2cccc(C(F)(F)F)c2)c2cccnc2)ccc2cccnc12 (stereo unspecified)	.	.	30	.	.	18
Cn1c(=O)[nH]c(=O)c2c1nc(N1CCN(Cc3ccccc3)CC1)n2CCCc1ccccc1	93	85	6	-0.49	71	5.6*
COc1ccccc1NC(=S)NNC(=O)c1ccccc1Br	.	.	90	.	.	92
CCc1cc2c(=O)[nH]c(-c3ccccn3)nc2s1	.	.	2.3*	.	.	2.5*
COc1cc(NS(=O)(=O)c2ccc(C)cc2C)cc(OC)c1OC	94	87	48	-0.56	24*	42
CCCC(=O)NC(=S)Nc1ccc(C(C)=O)cc1	.	.	111	.	.	100
c1csc(-c2nc3c4ccccc4c4ccccc4c3[nH]2)c1	89	57	47	-1.7	30*	33
CC(Oc1ccccc1)C(=O)Nc1nc2c(s1)C(=O)CC(C)(C)C2 (stereo unspecified)	98	108	100	-1.9	95	87
CN(O)/C=c1/ccc2c(n1)C(=O)C=CC=2	110	95	15	-0.14	37*	22
O=C(COC(=O)CCC1CCCC1)Nc1ccc(Cl)cc1F	.	.	91	.	.	88
CCCCN(CCCNC(=O)c1ccc2nc(N3CCOCC3)sc2c1)Cc1ccccc1	93	70	71	0.24	49	72
CCCCc1cc(=O)oc2cc(OCC(=O)N3CCc4ccccc43)ccc12	104	55	99	1.7	29*	94
CN(C)Cc1ccccc1Sc1ccc(Br)cc1	.	.	98	.	.	90
COc1cc(NC(=S)NC2CC2)c(OC)cc1Cl	.	.	99	.	.	94
CC1CCN(Cc2c(O)ccc3c(=O)c(-c4nc5ccccc5s4)c(N)oc23)CC1	.	.	4	.	.	23
COc1cccc(-c2nc(CS(=O)(=O)CC(=O)N3CCc4ccccc43)c(C)o2)c1	98	104	83	.	72	79
CCc1ccc(C(=O)Cn2ncc(Cl)c(Cl)c2=O)cc1	29*	6.8*	3.0*	0.71	6.1*	4.8*
O=C(CC1(O)C(=O)N(Cc2cccc3ccccc23)c2ccccc21)c1cccnc1 (stereo unspecified)	53	40	14	-2.1	20*	12
O=C(Oc1c(Cl)cc(Cl)c2cccnc12)c1cccc([N+](=O)[O-])c1	.	.	10	.	.	4.4*
COc1cc(C2C(C#N)=C(N)Oc3cc(N(C)C)ccc32)cc2c1OCO2 (stereo unspecified)	51	53	17	-2.1	27*	13
CCN1CCc2c(C#N)c(N3CCCCC3)nc(NCc3ccccc3)c2C1	90	58	0.9*	0.88	53	1.2*
Cc1nn(-c2ccccc2)c(Cl)c1C1C(C#N)=C(N)OC2=C1C(=O)CCC2 (stereo unspecified)	92	102	101	-0.52	47	91
